In ChEMBL document CHEMBL3351672, “Saccharin derivatives as inhibitors of interferon-mediated inflammation” (J Med Chem, 2014):
Activity calls are given as the source filed them. No cut-off for these calls is given here.

Key:
[1] = test system: RAW264.7; assay: Antiinflammatory activity in mouse RAW264.7 cells assessed as inhibition of LPS-induced nitric oxide production; format: functional, cell-based
Summary of the method: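 RAW 264.7 cells stimulated with 20 ng/mL LPS plus a range of compound concentrations; nitric oxide output measured. Data normalized so LPS + solvent = 100% and untreated cells = 0% activation; IC50 fitted from dose–response, points averaged over nine replicates (SD).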

[2] = test system: RAW264.7; assay: Cytotoxicity against mouse RAW264.7 cells assessed as cell viability by WST1 assay; format: cell-based; conditions: read-out: LC50 (the source's name) (converted)
Summary of the method: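 RAW 264.7 mouse macrophages were stimulated with 20 ng/mL LPS and given a range of compound concentrations, alongside the nitric oxide inhibition assay. Cell viability was measured at each tested concentration. LC50 was taken as the concentration giving 50% cell viability.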

[3] = test system: RAW264.7; assay: Inhibition of IFNgamma-induced iNOS mRNA expression in mouse RAW264.7 cells at 1 to 50 uM after 16 hrs by RT-PCR analysis; format: functional
[4] = biological target: T1, Nuclear factor NF-kappa-B complex (Homo sapiens) (UniProt Q00653+P19838+Q04206); assay: Inhibition of LPS-induced NFkappaB activation in human HEK293T cells at 0.5 to 1 uM after 18 to 24 hrs by secreted embryonic alkaline phosphatase reporter gene assay; format: cell-based; conditions: HEK-293T
T1 sequence (P19838 whole entry, looked up): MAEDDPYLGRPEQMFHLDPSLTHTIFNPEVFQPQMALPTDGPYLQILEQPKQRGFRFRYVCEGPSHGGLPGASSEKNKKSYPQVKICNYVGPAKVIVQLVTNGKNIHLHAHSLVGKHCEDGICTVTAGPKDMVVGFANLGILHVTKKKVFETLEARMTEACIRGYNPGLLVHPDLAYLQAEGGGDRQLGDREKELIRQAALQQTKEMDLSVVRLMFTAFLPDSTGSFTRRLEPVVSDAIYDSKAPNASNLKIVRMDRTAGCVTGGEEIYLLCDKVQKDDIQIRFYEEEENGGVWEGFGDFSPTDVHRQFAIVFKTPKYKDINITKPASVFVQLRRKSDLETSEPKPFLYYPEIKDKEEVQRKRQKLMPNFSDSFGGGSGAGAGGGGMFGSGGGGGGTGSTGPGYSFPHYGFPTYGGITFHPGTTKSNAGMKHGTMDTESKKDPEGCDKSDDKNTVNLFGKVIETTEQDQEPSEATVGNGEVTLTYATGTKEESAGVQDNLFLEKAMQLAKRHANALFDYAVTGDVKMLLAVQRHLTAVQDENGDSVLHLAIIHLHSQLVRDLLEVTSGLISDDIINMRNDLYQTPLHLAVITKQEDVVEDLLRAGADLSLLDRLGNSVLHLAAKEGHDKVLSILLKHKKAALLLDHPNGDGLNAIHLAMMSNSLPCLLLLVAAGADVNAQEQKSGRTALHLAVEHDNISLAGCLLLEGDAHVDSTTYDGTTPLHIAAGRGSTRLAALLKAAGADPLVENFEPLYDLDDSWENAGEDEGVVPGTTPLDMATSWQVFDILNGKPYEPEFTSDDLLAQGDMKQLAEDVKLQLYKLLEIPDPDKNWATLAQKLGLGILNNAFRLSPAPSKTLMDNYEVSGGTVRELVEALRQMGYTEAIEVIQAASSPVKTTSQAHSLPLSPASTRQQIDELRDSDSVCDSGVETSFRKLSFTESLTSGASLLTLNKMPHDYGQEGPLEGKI
T1 sequence (Q00653 whole entry, looked up): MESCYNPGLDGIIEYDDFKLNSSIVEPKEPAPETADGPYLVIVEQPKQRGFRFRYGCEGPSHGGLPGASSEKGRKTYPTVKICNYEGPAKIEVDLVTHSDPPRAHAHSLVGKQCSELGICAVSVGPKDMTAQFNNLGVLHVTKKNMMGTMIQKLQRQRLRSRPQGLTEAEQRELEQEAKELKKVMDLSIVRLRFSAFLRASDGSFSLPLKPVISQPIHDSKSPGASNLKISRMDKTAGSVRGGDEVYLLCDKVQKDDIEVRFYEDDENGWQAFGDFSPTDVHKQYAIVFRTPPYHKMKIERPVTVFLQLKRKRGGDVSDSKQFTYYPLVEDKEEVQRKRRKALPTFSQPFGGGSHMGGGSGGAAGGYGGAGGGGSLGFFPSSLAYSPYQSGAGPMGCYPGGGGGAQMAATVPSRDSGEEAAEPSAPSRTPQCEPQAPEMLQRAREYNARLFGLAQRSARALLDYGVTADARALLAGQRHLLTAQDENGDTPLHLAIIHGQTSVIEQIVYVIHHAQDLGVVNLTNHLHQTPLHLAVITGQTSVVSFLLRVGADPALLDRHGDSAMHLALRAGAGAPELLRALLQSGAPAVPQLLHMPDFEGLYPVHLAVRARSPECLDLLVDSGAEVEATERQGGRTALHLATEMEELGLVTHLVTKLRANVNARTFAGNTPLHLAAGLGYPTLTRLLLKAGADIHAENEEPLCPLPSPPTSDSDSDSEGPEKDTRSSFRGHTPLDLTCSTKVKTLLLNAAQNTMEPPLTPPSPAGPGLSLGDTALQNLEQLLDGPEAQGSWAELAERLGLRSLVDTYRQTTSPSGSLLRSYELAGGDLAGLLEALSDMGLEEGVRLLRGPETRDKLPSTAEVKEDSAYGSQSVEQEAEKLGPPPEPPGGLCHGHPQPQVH
T1 sequence (Q04206 whole entry, looked up): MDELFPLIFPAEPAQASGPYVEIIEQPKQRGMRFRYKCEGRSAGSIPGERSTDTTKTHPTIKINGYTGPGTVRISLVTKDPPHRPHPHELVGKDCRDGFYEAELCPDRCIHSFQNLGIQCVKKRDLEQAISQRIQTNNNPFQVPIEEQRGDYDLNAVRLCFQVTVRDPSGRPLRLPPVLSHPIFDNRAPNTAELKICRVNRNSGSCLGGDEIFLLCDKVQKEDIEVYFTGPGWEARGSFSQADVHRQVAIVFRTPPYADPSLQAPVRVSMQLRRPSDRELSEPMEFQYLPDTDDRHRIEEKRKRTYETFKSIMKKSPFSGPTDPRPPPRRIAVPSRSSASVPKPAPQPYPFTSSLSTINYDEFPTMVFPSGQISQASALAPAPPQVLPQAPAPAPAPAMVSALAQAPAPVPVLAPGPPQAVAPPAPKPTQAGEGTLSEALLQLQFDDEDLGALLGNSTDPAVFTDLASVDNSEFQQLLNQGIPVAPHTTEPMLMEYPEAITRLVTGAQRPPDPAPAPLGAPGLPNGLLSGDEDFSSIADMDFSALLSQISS
Summary of the method: (§1)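 NF-κB activation monitored by secreted embryonic alkaline phosphatase reporter in HEK 293T cells stimulated via TLR4 or TLR3; compound tested at concentrations […].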

[5] = test system: RAW264.7; assay: Antiinflammatory activity in mouse RAW264.7 cells assessed as inhibition of pam2CSK4-induced nitric oxide production; format: functional, cell-based
Summary of the method: (§2)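 RAW 264.7 cells stimulated with Pam2CSK4 (TLR2/6 ligand) or Poly I:C (TLR3 ligand) with varying compound concentrations; NO production read out. Normalized to agonist + solvent (100%) versus untreated (0%); IC50 from dose–response curves, nine replicates averaged, SD shown.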

[6] = test system: RAW264.7; assay: Cytotoxicity against mouse RAW264.7 cells assessed as cell viability up to 100 uM by WST1 assay; format: cell-based
Summary of the method: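 Cell viability assay run on the compound-treated RAW 264.7 cultures at each tested concentration; LC50 taken as concentration giving 50% viability.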

[7] = test system: RAW264.7; assay: Antiinflammatory activity in mouse RAW264.7 cells assessed as inhibition of poly I:C-induced nitric oxide production; format: functional, cell-based; summary of the method: as §2
[8] = test system: RAW264.7; assay: Inhibition of LPS-induced iNOS mRNA expression in mouse RAW264.7 cells after 20 hrs by RT-PCR analysis; format: functional, cell-based
Summary of the method: (§3)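 RAW 264.7 cells incubated 20 h with 20 ng/mL LPS and varying compound concentrations; iNOS mRNA quantified by real-time PCR, ligand-induced cells set to fold change 1. Three biological replicates, each in technical duplicate; SD reported.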

[9] = test system: RAW264.7; assay: Inhibition of LPS-induced iNOS protein expression in mouse RAW264.7 cells after 20 hrs by Western blot analysis; format: functional, cell-based
Summary of the method: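 RAW 264.7 cells treated with LPS and varying compound concentrations; iNOS protein detected by Western blot using a pan-NOS antibody.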

[10] = biological target: T1, Nuclear factor NF-kappa-B complex (Homo sapiens); assay: Inhibition of poly I:C-induced NFkappaB activation in human HEK293T cells at 0.5 to 1 uM after 18 to 24 hrs by secreted embryonic alkaline phosphatase reporter gene assay; format: cell-based; conditions: HEK-293T; summary of the method: as §1
[11] = biological target: T1, Nuclear factor NF-kappa-B complex (Homo sapiens); assay: Inhibition of TNFalpha-induced NFkappaB activation in human HEK293T cells at 0.5 to 1 uM after 18 to 24 hrs by secreted embryonic alkaline phosphatase reporter gene assay; format: cell-based; conditions: HEK-293T
[12] = test system: RAW264.7; assay: Inhibition of TNFalpha production in mouse RAW264.7 cells at 0.5 to 1 uM by ELISA; format: functional, cell-based
Summary of the method: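 TNF-α cytokine levels from compound-treated RAW 264.7 cells measured by commercial ELISA.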

[13] = Inhibition of JAK/STAT signaling pathway in LPS-induced mouse RAW264.7 cells assessed as inhibition of IFNgamma-induced nitric oxide production; format: cell-based
Summary of the method: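 JAK/STAT1 signalling activated in RAW 264.7 cells with 5 ng/mL IFN-γ alongside varying compound concentrations; NO production measured. Values normalized with ligand + solvent as 100% and untreated cells as 0%; IC50 derived from dose–response.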

[14] = Inhibition of JAK/STAT signaling pathway in LPS-induced mouse RAW264.7 cells assessed as change in NOS2 mRNA expression by RT-PCR analysis relative to control; format: cell-based
[15] = Inhibition of JAK/STAT signaling pathway in LPS-induced mouse RAW264.7 cells assessed as change in Cebpb mRNA expression by RT-PCR analysis relative to control; format: cell-based
[16] = Inhibition of JAK/STAT signaling pathway in LPS-induced mouse RAW264.7 cells assessed as change in Gtp1 mRNA expression by RT-PCR analysis relative to control; format: cell-based
[17] = test system: RAW264.7; assay: Inhibition of LPS-induced iNOS mRNA expression in mouse RAW264.7 cells at 10 to 100 uM after 20 hrs by RT-PCR analysis; format: functional; summary of the method: as §3
[18] = test system: RAW 264.7 cells (Mus musculus); assay: Antiinflammatory activity in mouse RAW264.7 cells assessed as inhibition of LPS-induced nitric oxide production

Row | Structure (SMILES) | IC50 [1] [µM] | CC50 [2] [µM] | further results
1 | CC(C)(C)OC(=O)N(Cc1ccco1)C(=O)c1ccc(CN2Cc3ccccc3S2(=O)=O)cc1 | 10.6 | > 100 | 
2 | O=C(c1ccc(CN2Cc3ccccc3S2(=O)=O)cc1)N1CCCCC1 | 44.3 | > 100 | 
3 | CC(C)(C)OC(=O)c1ccc(CN2C(=O)c3ccccc3S2(=O)=O)cc1 | 10.6 | > 100 | 
4 | CC(C)(C)OC(=O)NC(=O)c1ccc(CN2C(=O)c3ccccc3S2(=O)=O)cc1 | 64.7 | > 100 | 
5 | O=C(c1ccc(CN2Cc3ccccc3C2=O)cc1)N1CCCCC1 | 21.9 | > 100 | 
6 | O=C(NCc1ccco1)c1ccc(CN2C(=O)c3ccccc3C2=O)cc1 | 56 | > 100 | 
7 | CNC(=O)c1ccc(CN2C(=O)c3ccccc3S2(=O)=O)cc1 | 37.7 | > 100 | 
8 | NC(=O)c1ccc(CN2C(=O)c3ccccc3S2(=O)=O)cc1 | 50.6 | > 100 | inhibition (INH) [3]: 50%
9 | O=C(NCCc1ccco1)c1ccc(CN2C(=O)c3ccccc3S2(=O)=O)cc1 | 76.6 | > 100 | 
10 | CC(C)(C)OC(=O)N(Cc1ccco1)C(=O)c1ccc(CN2C(=O)c3ccccc3C2=O)cc1 | 3.45 | > 100 | 
11 | O=C(NCc1ccco1)c1ccc(CN2Cc3ccccc3S2(=O)=O)cc1 | 68.4 | > 100 | 
12 | CC(C)(C)OC(=O)N(Cc1ccco1)C(=O)c1ccc(Cn2c(=O)c3ccccc3[s+]2[O-])cc1 (centres undefined) | 68 | 87.3 | 
13 | CC(C)(C)OC(=O)N(Cc1ccco1)C(=O)c1ccc(Cn2sc3ccccc3c2=O)cc1 | 68 | > 100 | inhibition (INH) [3]: 50%
14 | CC1=C(c2ccc(C)c(C)c2)S(=O)(=O)N(Cc2ccc(C(=O)N3CCCCC3)cc2)C1=O | 16.5 | > 100 | 
15 | COC(=O)N(Cc1ccco1)C(=O)c1ccc(CN2C(=O)c3ccccc3S2(=O)=O)cc1 | 76 | > 100 | 
16 | O=C(NCc1ccco1)c1ccc(Cn2oc3ccccc3c2=O)cc1 | 49.3 | > 100 | 
17 | O=C(c1ccc(Cn2sc3ccccc3c2=O)cc1)N1CCCCC1 | 5.38 | 70.3 | 
18 | O=C(O)c1ccc(CN2C(=O)c3ccccc3S2(=O)=O)cc1 | 74.7 | > 100 | 

Row | Structure (SMILES) | IC50 [1] [µM] | CC50 [2] [µM] | further results
19 | O=C(NCc1ccco1)c1ccc(CN2Cc3ccccc3C2=O)cc1 | 49.7 | > 100 | 
20 | CC(C)(C)OC(=O)N(Cc1ccco1)C(=O)c1ccc(CN2C(=O)c3ccccc3S2(=O)=O)cc1 | 2.61 | > 100 | inhibition [4]: inactive; inhibition [1]: Dose-dependent effect; IC50 [5]: 1.69 µM; inhibition [5]: Dose-dependent effect; Activity [6]: Non-toxic; IC50 [7]: 10.9 µM; inhibition [7]: Dose-dependent effect; inhibition [8]: Dose-dependent effect; inhibition [9]: Dose-dependent effect; inhibition (INH) [3]: >70%; inhibition [10]: inactive; inhibition [11]: inactive; inhibition [12]: inactive; IC50 [13]: 7.88 µM; inhibition [13]: Dose-dependent effect; Activity [14]: Active; Activity [15]: Active; Activity [16]: Active; inhibition (INH) [17]: <=67%; IC50 [18]: 9.61 µM
21 | CC1=C(c2cc[n+]([O-])cc2)S(=O)(=O)N(Cc2ccc(C(=O)N3CCCCC3)cc2)C1=O | 79.4 | > 100 | 
22 | CC(C)(C)OC(=O)N(Cc1ccco1)C(=O)c1ccc(Cn2oc3ccccc3c2=O)cc1 | 6.69 | > 100 | 
23 | O=C(c1ccc(Cn2c(=O)c3ccccc3[s+]2[O-])cc1)N1CCCCC1 (centres undefined) | 49 | > 100 | 
24 | O=C(c1ccc(CN2C(=O)c3ccccc3C2=O)cc1)N1CCCCC1 | > 100 | > 100 | 
25 | CC(C)(C)OC(=O)N(Cc1ccco1)C(=O)c1ccc(CN2Cc3ccccc3C2=O)cc1 | 51.8 | 95.2 | 
26 | O=C(NCc1ccco1)c1ccc(Cn2sc3ccccc3c2=O)cc1 | 19.8 | > 100 | 
27 | CN(Cc1ccco1)C(=O)c1ccc(CN2C(=O)c3ccccc3S2(=O)=O)cc1 | 79.6 | > 100 | 
28 | O=C(c1ccc(CN2C(=O)c3ccccc3S2(=O)=O)cc1)N1CCCCC1 | 50.6 | 69.2 | 
29 | O=C(c1ccc(Cn2oc3ccccc3c2=O)cc1)N1CCCCC1 | 16.8 | 66.2 | 
30 | CC1=C(c2ccc3ccccc3c2)S(=O)(=O)N(Cc2ccc(C(=O)N3CCCCC3)cc2)C1=O | 9.61 | 47.9 | 
31 | CC(C)(C)OC(=O)N(CCc1ccco1)C(=O)c1ccc(CN2C(=O)c3ccccc3S2(=O)=O)cc1 | 48.6 | > 100 | 
32 | CC(C)(C)OC(=O)N(C(=O)OC(C)(C)C)C(=O)c1ccc(CN2C(=O)c3ccccc3S2(=O)=O)cc1 | 33.4 | > 100 | 
33 | O=C(NCc1ccco1)c1ccc(CN2C(=O)c3ccccc3S2(=O)=O)cc1 | 24.3 | > 100 | 
34 | CC(=O)N(Cc1ccco1)C(=O)c1ccc(CN2C(=O)c3ccccc3S2(=O)=O)cc1 | 42.6 | > 100 | 
35 | O=C(NCc1ccco1)c1ccc(Cn2c(=O)c3ccccc3[s+]2[O-])cc1 (centres undefined) | 23.3 | > 100 | 
36 | CN(C(=O)OC(C)(C)C)C(=O)c1ccc(CN2C(=O)c3ccccc3S2(=O)=O)cc1 | 42 | > 100 | 
